In assay [1] the target is T1, Human immunodeficiency virus type 1 reverse transcriptase (Human immunodeficiency virus 1, UniProt Q72547). Nature of the assay: Inhibition of HIV1 reverse transcriptase p66/p51 polymerase using PPT57 DNA/Cy5-labeled PPT24 as template/primer preincubated for 10 mins followed by dNTP addition measured after 5 mins by bromophenol blue staining based phosphor imaging analysis. The essentials: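 Gel-based DNA synthesis: PPT57 DNA template (3-fold molar excess) heat-annealed to 50 nM 5'-Cy5-labeled PPT24 primer; 200 nM RT in 50 mM Tris-HCl pH 7.8, 50 mM NaCl, 6 mM MgCl2. Started with 0.5 mM each dNTP, 5 min, 12% denaturing gel.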

The target in assay [2] is Human immunodeficiency virus type 1 reverse transcriptase (Human immunodeficiency virus 1) (UniProt Q72547). Nature of the assay: Inhibition of HIV1 reverse transcriptase p66/p51 assessed as freezing of template-primer-enzyme complex at pretranslocated stage at 100 uM using 5'-radiolabeled PBS36c DNA/5'-TTCTGACTAAAAGGGTCTGAGGGAT-3 as template/primer preincubated for 10 mins followed by Fe2+ addition by site-specific foot printing assay. The essentials:
(§1)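 Fe2+ chemical footprinting: 50 nM 5'-radiolabeled PBS36c DNA template annealed to 150 nM primer, incubated with 750 nM HIV-1 RT in 120 mM sodium cacodylate (pH 7), 20 mM NaCl, 6 mM MgCl2. Compound added at fixed or increasing concentrations, 10 min preincubation at 37 °C. Screening at fixed concentration, 10 µM or 100 µM depending on compound.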

Assay [3] concerns the target T1, Human immunodeficiency virus type 1 reverse transcriptase. Nature of the assay: Inhibition of HIV1 reverse transcriptase p66/p51 RNase H preincubated for 10 mins followed by PBS-22dpol/radiolabeled PBS-14r8d addition measured after 5 mins. The essentials:
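Inhibitors titrated up to 250 µM (≤5% final DMSO), 10 min preincubation at 37 °C before reaction start.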

In assay [4] the target is Human immunodeficiency virus type 1 reverse transcriptase (Human immunodeficiency virus 1) (UniProt Q72547). Nature of the assay: Inhibition of HIV1 reverse transcriptase p66/p51 assessed as freezing of template-primer-enzyme complex at pretranslocated stage using 5'-radiolabeled PBS36c DNA/5'-TTCTGACTAAAAGGGTCTGAGGGAT-3 as template/primer preincubated for 10 mins followed by Fe2+ addition by site-specific foot printing assay. The essentials: as §1

Assay [5] shares this target. Nature of the assay: Ratio of IC50 for HIV1 reverse transcriptase p66/p51 RNase H to IC50 for HIV1 reverse transcriptase p66/p51 polymerase.
The target in assay [6] is T1, Human immunodeficiency virus type 1 reverse transcriptase. Nature of the assay: Inhibition of HIV1 reverse transcriptase p66/p51. In short, it runs like this: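 Gel-based DNA synthesis: PPT57 DNA template (3-fold molar excess) heat-annealed to 50 nM 5'-Cy5-labeled PPT24 primer; 200 nM RT in 50 mM Tris-HCl pH 7.8, 50 mM NaCl, 6 mM MgCl2. Inhibitor titrated up to 250 µM (≤5% final DMSO), 10 min preincubation at 37 °C. Started with 0.5 mM each dNTP, 5 min, 12% denaturing gel. IC50 from variable-slope curve fit, ≥3 independent determinations.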

Assay [7] deals with Human immunodeficiency virus type 1 reverse transcriptase (Human immunodeficiency virus 1) (UniProt Q72547). Nature of the assay: Inhibition of HIV1 reverse transcriptase p66/p51 assessed as freezing of template-primer-enzyme complex at […] stage at 10 uM using 5'-radiolabeled PBS36c DNA/5'-TTCTGACTAAAAGGGTCTGAGGGAT-3 as template/primer preincubated for 10 mins followed by Fe2+ addition by site-specific foot printing assay. The essentials: as §1

The target of assay [8] is Human immunodeficiency virus type 1 reverse transcriptase (Human immunodeficiency virus 1, UniProt Q72547, K65R). Nature of the assay: Inhibition of HIV1 reverse transcriptase p66/p51 polymerase K65R mutant using PPT57 DNA/Cy5-labeled PPT24 as template/primer preincubated for 10 mins followed by dNTP addition measured after 5 mins by bromophenol blue staining based phosphor imaging analysis. In short, it runs like this: (§2)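 Template/primer: Cy5-labelled PPT24 primer (50 nM) heat-annealed to a 3-fold molar excess of PPT57 DNA template. Incubated with 200 nM RT in 50 mM Tris-HCl pH 7.8, 50 mM NaCl, 6 mM MgCl2. Inhibitor titrated up to […], with at most 5% final DMSO. Pre-incubated 10 min at 37 °C. Started with 0.5 mM each dNTP, run 5 min, stopped with formamide dye. Products resolved on 12% denaturing PAGE and imaged. Normalized data fitted to a variable-slope log[inhibitor]–response curve to give IC50.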

Assay [9] concerns the target Human immunodeficiency virus type 1 reverse transcriptase (Human immunodeficiency virus 1, UniProt Q72547, E89K). Nature of the assay: Inhibition of HIV1 reverse transcriptase p66/p51 polymerase E89K mutant using PPT57 DNA/Cy5-labeled PPT24 as template/primer preincubated for 10 mins followed by dNTP addition measured after 5 mins by bromophenol blue staining based phosphor imaging analysis. In short, it runs like this:
as §2

Assay [10] addresses Human immunodeficiency virus type 1 reverse transcriptase (Human immunodeficiency virus 1, UniProt Q72547, M184V). Nature of the assay: Inhibition of HIV1 reverse transcriptase p66/p51 polymerase M184V mutant using PPT57 DNA/Cy5-labeled PPT24 as template/primer preincubated for 10 mins followed by dNTP addition measured after 5 mins by bromophenol blue staining based phosphor imaging analysis. In short, it runs like this:
as §2

For assay [11], the system named is Human immunodeficiency virus 1. Nature of the assay: Ratio of IC50 for HIV1 reverse transcriptase p66/p51 polymerase K65R mutant to IC50 for HIV1 reverse transcriptase p66/p51 polymerase wild type.
The test system of assay [12] is Human immunodeficiency virus 1. Nature of the assay: Ratio of IC50 for HIV1 reverse transcriptase p66/p51 polymerase M184V mutant to IC50 for HIV1 reverse transcriptase p66/p51 polymerase wild type.
Assay [13] relates to Human immunodeficiency virus 1. Nature of the assay: Ratio of IC50 for HIV1 reverse transcriptase p66/p51 polymerase E89K mutant to IC50 for HIV1 reverse transcriptase p66/p51 polymerase wild type.

27 compounds from ChEMBL document CHEMBL4219091, “Pharmacophore requirements for HIV-1 reverse transcriptase inhibitors that selectively "Freeze" the pre-translocated complex during the polymerization catalytic cycle” (Bioorg Med Chem, 2018) can be followed below.

Calls of active or inactive are those of the source. The rule behind the calls is not given here.

In the case of `COc1ccc(-c2cnc3ncnc(NCc4nc(O)c(O)c(C(=O)O)n4)c3c2)cc1`, the IC50 (in general, the concentration needed to halve the response being measured) in assay [1] came out at 25 µM; in assay [3], 1500 nM. In [2], the “Active/not active call for freezing the pre-translocated complex” value is “inactive”. As for `Cc1ccc(-c2nc(O)c(O)c(C(=O)O)n2)cc1Cl`, the IC50 in assay [1] amounted to 1.6 µM; in [3], 25000 nM. In addition, the inhibition entry in [4] is “Dose-dependent effect”. In addition, the Ratio IC50 in [5] is above 10. `Cc1noc(C)c1-c1ccc(-c2nc(O)c(O)c(C(=O)O)n2)cc1`: in [1], the half-inhibitory concentration (IC50) was above 100 µM. The same measure, in the same setting: the value for `Nc1ncnc2c1ncn2Cc1nc(O)c(O)c(C(=O)O)n1` was above 100 µM. With `COc1ccc(-c2cc3c(NCc4nc(O)c(O)c(C(=O)O)n4)ncnc3nc2SC)cc1`, the results for the IC50 in assay [1] and in assay [3] were 62 µM and 2000 nM, respectively. Consider `O=C(O)c1nc(-c2ccc(Br)cc2)nc(O)c1O`, for which it took 2.8 µM to reach half-maximal inhibition in assay [1] (IC50). In assay [1], `Nc1ncnc2c1ncn2CCc1nc(O)c(O)c(C(=O)O)n1` yielded an IC50 of 41 µM. Still for that read-out and setting: the value for `O=C(O)c1nc(-c2ccc(Cl)cc2)[nH]c(=O)c1O` was 4.5 µM. As to `O=C(O)c1nc(-c2cccc(Br)c2)nc(O)c1O`, in [1], the IC50 is 14 µM. Also, the “Active/not active call for freezing the pre-translocated complex” value in [2] was “Active”. Regarding `O=P(O)(O)C(Nc1cccc(Br)c1)P(=O)(O)O`, in assay [2], the “Active/not active call for freezing the pre-translocated complex” value is “Active”. Regarding `Cc1cccc(-c2nc(O)c(O)c(C(=O)O)n2)c1`, the IC50 in assay [1] was determined as 49 µM.

Regarding `O=C(O)c1nc(Cc2ccc(Cl)cc2)nc(O)c1O`, 97 µM corresponded to half-maximal inhibition in assay [1] (IC50). `O=C(O)c1nc(-c2cc(C(F)(F)F)cc(C(F)(F)F)c2)nc(O)c1O` showed an IC50 in assay [1] of 20 µM. In addition, the “Active/not active call for freezing the pre-translocated complex” value in [2] was “inactive”. `CC(C)c1ccc(-c2nc(O)c(O)c(C(=O)O)n2)cc1` had an IC50 in [1] of 22 µM. That is a double-digit micromolar value. Same read-out and setting: the value for `O=C(O)c1nc(-c2cccc(Cl)c2)nc(O)c1O` was 18 µM.

For `O=C(Nc1ccc(-c2cccc(NC(P(=O)(O)O)P(=O)(O)O)c2)cc1)C1CC1`, the “Active/not active call for freezing the pre-translocated complex” value in [2] was “inactive”. Further, the IC50 in assay [6] is above 50 µM; in assay [3] it was 800 nM. Compound `COC(=O)c1nc(-c2ccc(C)c(Br)c2)nc(O)c1O` yielded an IC50 in assay [1] above 100 µM. Regarding `Cn1c2ccccc2c2c1cc(C#N)c(=O)n2-c1ccc([N+](=O)[O-])cc1`, the inhibition result in assay [7] was “Active”. Regarding `Cc1ccc(-c2nc(O)c(O)c(C(=O)O)n2)cc1Br`, the IC50 is 1.4 to 1.74 µM in assay [1]; 23000 nM in [3]; 1130 nM in [8]; 4.63 µM in assay [9]; 2790 nM in [10]. The inhibition entry in assay [4] was “Dose-dependent effect”. For the same compound, the Ratio IC50 was above 10 in [5], below 2 in [11], below 2 in [12] and 2.7 in assay [13].

`CSc1nc2ncnc(NCc3nc(O)c(O)c(C(=O)O)n3)c2cc1Br`: the IC50 in assay [1] was above 100 µM. `O=C(O)c1nc(-c2cccc(-c3ccc(F)c(F)c3)c2)nc(O)c1O` had an IC50 in [1] above 100 µM. Consider `O=C(O)c1nc(CNc2ncnc3ncc(Br)cc23)nc(O)c1O`, for which, in [1], the IC50 stood at 49 µM. The “Active/not active call for freezing the pre-translocated complex” value in assay [2] is “inactive”. `Cc1ccc(-c2nc(O)c(O)c(C(=O)O)n2)cc1` showed an IC50 in assay [1] of 6.3 µM. Same read-out and setting: the value for `O=C(O)c1nc(-c2ccccc2)nc(O)c1O` was above 100 µM; that for `O=C(O)c1nc(CNc2ncnc3ncccc23)nc(O)c1O` was 65 µM; that for `O=C(O)c1nc(-c2cccs2)nc(O)c1O` was 46 µM.

Consider `CNC(=O)c1nc(-c2ccc(C)c(Br)c2)nc(O)c1O`, for which the IC50 in assay [1] is above 100 µM.
